According to ChEMBL document CHEMBL2434946, “Synthesis of lipoic acid-peptide conjugates and their effect on collagen and melanogenesis” (Eur J Med Chem, 2013):
The source made the active and inactive calls. The calls are words filed in the database; no cut-off is given here. Peptide text beside a SMILES is read from it.

Assays:
[1] = Cytotoxicity against mouse B16F10 cells assessed as cell viability after 48 hrs by MTT assay; assay type: cell-based, B16-F10; settings: read-out: MNCC
In short: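 B16F10 mouse melanoma cells grown in DMEM with 10% FBS, 1% penicillin-streptomycin and […] at 37 °C under 5% CO2. Exposed to samples 48 h at 37 °C, then MTT added for 3 h with A570 read-out. Reported value is the highest tested dose that caused no loss of viability.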

[2] = biological target: T1, Tyrosinase (Mus musculus) (UniProt P11344); assay: Inhibition of tyrosinase in mouse B16F10 cells assessed as inhibition of melanin synthesis at 0.25 mM after 72 hrs by spectrophotometry relative to control; assay type: cell-based; settings: B16-F10
T1 sequence (whole entry): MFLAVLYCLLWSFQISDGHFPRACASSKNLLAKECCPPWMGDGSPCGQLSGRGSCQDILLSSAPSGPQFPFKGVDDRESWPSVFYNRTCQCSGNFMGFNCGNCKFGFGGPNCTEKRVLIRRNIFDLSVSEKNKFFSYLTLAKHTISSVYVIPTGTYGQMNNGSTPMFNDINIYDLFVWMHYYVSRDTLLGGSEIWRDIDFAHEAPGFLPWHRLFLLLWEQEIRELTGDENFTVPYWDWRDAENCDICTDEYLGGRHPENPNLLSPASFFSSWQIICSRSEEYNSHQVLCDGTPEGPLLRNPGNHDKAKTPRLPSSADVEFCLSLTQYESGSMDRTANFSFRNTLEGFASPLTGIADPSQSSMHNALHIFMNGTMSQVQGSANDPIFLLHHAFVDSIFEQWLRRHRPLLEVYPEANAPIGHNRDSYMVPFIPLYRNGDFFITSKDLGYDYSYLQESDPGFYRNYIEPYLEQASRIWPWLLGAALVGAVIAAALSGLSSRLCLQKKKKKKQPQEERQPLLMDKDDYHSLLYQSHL
In short: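 B16F10 cells grown with α-MSH were treated with samples for 72 h, then counted, washed and pelleted. Pellets solubilized in 1 N NaOH plus phosphate buffer pH 6.8 containing 1% Triton X-100 and 2 mM PMSF. Melanin read at 405 nm against a synthetic melanin standard curve and expressed as percent of control; triplicate, mean ± SD.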

[3] = Induction of HDF proliferation at 0.5 mM after 48 hrs by MTT assay relative to control; assay type: functional, Homo sapiens
In short: (§1)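 Human dermal fibroblasts grown in DMEM with 10% FBS and 1% penicillin-streptomycin at 37 °C under 5% CO2. Treated 48 h at 0.5, 2.5 and 5 mM. MTT ([…]) added for 3 h at 37 °C, then absorbance read at 570 nm. Result expressed as percent viable cells versus untreated control; triplicate, mean ± SD.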

[4] = biological target: T2, Tyrosinase (Agaricus bisporus) (UniProt O42713); assay: Inhibition of mushroom tyrosinase using L-DOPA as substrate at 2.5 mM preincubated for 10 to 15 mins prior to substrate addition by spectrophotometry
T2 sequence (whole entry): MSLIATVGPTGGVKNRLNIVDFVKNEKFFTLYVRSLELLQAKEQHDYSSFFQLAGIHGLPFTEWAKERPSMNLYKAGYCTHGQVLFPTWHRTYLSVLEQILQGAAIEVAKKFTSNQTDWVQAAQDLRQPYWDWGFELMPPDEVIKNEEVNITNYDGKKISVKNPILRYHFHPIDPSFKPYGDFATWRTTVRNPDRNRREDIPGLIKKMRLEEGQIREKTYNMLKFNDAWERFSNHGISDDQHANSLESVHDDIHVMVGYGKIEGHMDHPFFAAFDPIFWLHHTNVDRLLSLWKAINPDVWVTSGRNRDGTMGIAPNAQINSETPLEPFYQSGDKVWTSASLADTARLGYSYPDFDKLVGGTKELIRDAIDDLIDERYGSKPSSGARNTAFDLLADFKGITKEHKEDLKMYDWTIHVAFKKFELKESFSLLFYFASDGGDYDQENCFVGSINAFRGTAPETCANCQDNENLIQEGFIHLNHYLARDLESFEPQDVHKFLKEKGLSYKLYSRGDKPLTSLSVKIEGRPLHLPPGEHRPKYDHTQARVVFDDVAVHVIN
In short: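 Mushroom tyrosinase (625 U/mL solution) pre-incubated with sample in phosphate-buffered saline for 10–15 min at 25 °C. Reaction started with 0.03% L-DOPA, and dopachrome formation read at 475 nm. Result given as percent inhibition; triplicate, mean ± SD.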

[5] = Solubility of the compound in water; assay type: physicochemical
[6] = Inhibition of UV light-induced MMP-1 protein expression in HDF at 0.5 mM after 72 hrs UV light irradiation by ELISA; assay type: functional; settings: Homo sapiens
In short: (§2)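 HDFs washed twice with PBS, then exposed to UVA at 6.3 J/cm2. MMP-1 protein in culture medium measured by ELISA 72 h after irradiation: anti-MMP-1 monoclonal 60 min at 37 °C, alkaline phosphatase-conjugated anti-mouse IgG 30 min, OD405. IC50 taken as the dose that lowers UV-induced MMP-1 by 50%; triplicate, mean ± SD.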

[7] = Inhibition of UV light-induced MMP-1 protein expression in HDF after 72 hrs UV light irradiation by ELISA; assay type: functional, Homo sapiens; settings: for inhibition: Homo sapiens; in short: as §2
[8] = tested on: HDF; assay: Induction of collagen synthesis in HDF at 0.5 mM after 24 hrs by EIA; assay type: functional; settings: Homo sapiens
In short: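 HDFs seeded at 5 × 10^4 cells and grown 24 h in DMEM with 10% FBS. Medium then switched to serum-free medium containing sample (0.5 mM) for 24 h. Type I procollagen in the supernatant measured by enzyme immunoassay kit; triplicate, mean ± SD.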

[9] = Induction of HDF proliferation at 5 mM after 48 hrs by MTT assay relative to control; assay type: functional, Homo sapiens; in short: as §1
[10] = Cytotoxicity against HDF at 0.5 to 5 mM after 48 hrs by MTT assay; settings: human, 5000 µM; in short: as §1
[11] = tested on: HDF; assay: Induction of HDF proliferation at 0.1 mM after 48 hrs by MTT assay relative to control; assay type: functional; settings: Homo sapiens

inhibition [2] [%] | inhibition [4] | solubility [5] [mg/mL] | IC50 [7] [µM] | Compound | MNTC at 48 h [1] [mM] | Activity [3] [%] | inhibition [6] [%] | inhibition [7] | Activity [8] | Activity [9] [%] | Activity [10] | Activity [11]
46.1 | 60.2% | > 100 | 500 | C[C@@H](O)[C@H](NC(=O)[C@H](CCCCN)NC(=O)CCCC[C@@H]1CCSS1)C(=O)N[C@H](C(=O)N[C@@H](CCCCN)C(=O)N[C@@H](CO)C(=O)O)[C@@H](C)O (HELM PEPTIDE1{[O=C(CCCC[C@@H]1CCSS1)[*:2]].K.T.T.K.S}$$$$V2.0) | 1 | 24.5 | 49.5 | Dose-dependent effect | Active |  |  | 
7.5 | Active |  |  | H-KTTKS-OH | 5 |  |  | Dose-dependent effect | Active | 13.4 |  | 
 | Active |  |  | O=C(O)CCCCC1CCSS1 (stereo not drawn) [LIPOIC ACID, ALPHA] | 0.1 |  |  |  |  |  | Toxic | inactive
